How the values were obtained:
[1] = biological target: T1, Polyunsaturated fatty acid 5-lipoxygenase (Homo sapiens, UniProt P09917); assay: Inhibition of 5-lipoxygenase in human whole blood.; type: tissue-based
T1 sequence (P09917 whole entry): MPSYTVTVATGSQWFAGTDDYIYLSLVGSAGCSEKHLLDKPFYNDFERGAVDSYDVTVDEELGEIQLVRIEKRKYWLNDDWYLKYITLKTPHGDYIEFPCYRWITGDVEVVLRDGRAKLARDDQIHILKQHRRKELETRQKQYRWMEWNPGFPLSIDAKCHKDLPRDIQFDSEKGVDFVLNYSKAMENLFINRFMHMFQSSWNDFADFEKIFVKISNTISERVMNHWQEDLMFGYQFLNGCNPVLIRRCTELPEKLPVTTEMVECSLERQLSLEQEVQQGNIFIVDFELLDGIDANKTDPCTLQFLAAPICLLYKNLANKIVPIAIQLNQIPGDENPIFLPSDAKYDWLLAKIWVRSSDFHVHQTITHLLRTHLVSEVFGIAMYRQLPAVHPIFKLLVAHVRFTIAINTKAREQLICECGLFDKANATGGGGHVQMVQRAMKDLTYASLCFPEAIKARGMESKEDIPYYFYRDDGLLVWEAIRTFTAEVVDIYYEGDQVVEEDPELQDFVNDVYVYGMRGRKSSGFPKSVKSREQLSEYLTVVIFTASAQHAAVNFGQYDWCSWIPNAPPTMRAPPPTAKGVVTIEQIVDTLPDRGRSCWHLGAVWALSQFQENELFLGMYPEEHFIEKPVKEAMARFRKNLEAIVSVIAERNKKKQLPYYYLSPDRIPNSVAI
Outline: (§1)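 Eicosanoid (LTB4, PGE2, TXB2) generation measured in vitro in heparinised rat or human whole blood; IC50s given ± SE with the number of determinations.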

[2] = biological target: T2, Polyunsaturated fatty acid 5-lipoxygenase (Mus musculus, UniProt P48999); assay: Inhibition of 5-lipoxygenase in mouse macrophages.
T2 sequence (P48999 whole entry): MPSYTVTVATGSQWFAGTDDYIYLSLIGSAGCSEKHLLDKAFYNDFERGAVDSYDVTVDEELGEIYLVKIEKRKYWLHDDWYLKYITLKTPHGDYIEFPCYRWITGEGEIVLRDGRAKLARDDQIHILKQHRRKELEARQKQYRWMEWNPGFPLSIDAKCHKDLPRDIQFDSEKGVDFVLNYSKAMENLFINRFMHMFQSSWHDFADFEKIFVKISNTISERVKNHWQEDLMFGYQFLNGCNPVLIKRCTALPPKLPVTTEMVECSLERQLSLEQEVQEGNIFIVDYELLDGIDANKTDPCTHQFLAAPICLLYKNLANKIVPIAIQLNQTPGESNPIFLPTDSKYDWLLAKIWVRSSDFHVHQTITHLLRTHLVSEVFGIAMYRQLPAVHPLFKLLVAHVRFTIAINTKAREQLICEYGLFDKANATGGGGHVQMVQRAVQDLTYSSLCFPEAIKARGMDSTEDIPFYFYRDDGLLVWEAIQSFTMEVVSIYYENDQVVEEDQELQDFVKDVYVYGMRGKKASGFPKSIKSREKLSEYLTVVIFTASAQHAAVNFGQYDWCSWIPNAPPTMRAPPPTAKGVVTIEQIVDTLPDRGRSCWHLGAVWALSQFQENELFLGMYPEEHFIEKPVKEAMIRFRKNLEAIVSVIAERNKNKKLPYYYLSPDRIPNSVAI
Outline: (§2)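 LTC4 and PGE2 synthesis measured in plasma-free cultures of murine peritoneal macrophages.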

[3] = biological target: T3, Polyunsaturated fatty acid 5-lipoxygenase (Rattus norvegicus, UniProt P12527); assay: Compound was tested for the inhibition of 5-lipoxygenase (5-Lpo) in rat whole blood.; type: tissue-based; outline: as §1
T3 sequence (P12527 whole entry): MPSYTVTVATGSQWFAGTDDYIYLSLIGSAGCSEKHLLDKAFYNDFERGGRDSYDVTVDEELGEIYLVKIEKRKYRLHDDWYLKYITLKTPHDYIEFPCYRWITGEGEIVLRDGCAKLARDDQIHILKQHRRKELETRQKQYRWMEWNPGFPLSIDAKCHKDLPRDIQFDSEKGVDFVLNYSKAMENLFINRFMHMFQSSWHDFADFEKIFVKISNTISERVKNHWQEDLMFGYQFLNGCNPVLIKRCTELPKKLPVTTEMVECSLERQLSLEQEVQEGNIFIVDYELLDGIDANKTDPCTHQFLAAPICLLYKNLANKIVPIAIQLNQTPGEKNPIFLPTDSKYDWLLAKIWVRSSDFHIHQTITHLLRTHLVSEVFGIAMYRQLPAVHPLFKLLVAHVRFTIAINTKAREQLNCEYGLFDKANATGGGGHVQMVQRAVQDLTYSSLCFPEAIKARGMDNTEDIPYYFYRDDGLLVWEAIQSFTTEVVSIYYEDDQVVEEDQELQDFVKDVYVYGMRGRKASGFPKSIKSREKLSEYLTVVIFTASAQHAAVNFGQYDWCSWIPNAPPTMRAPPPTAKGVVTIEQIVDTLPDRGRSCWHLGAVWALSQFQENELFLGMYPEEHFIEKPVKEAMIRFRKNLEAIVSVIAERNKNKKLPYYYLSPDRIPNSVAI

Homo sapiens [4] = species on record: Homo sapiens; assay: In vitro inhibition of LTB4 synthesis in human whole blood.; type: functional; outline: as §1
Homo sapiens [5] = species on record: Homo sapiens; assay: In vitro inhibition of TXB2 synthesis in human whole blood.; type: functional; outline: as §1
Mus musculus [6] = species on record: Mus musculus; assay: In vitro inhibition of LTC4 synthesis in plasma free mouse macrophages.; type: functional; outline: as §2
Mus musculus [7] = species on record: Mus musculus; assay: In vitro inhibition of PGE-2 synthesis in plasma free mouse macrophages.; type: functional; outline: as §2
Rattus norvegicus [8] = species on record: Rattus norvegicus; assay: In vitro inhibition of LTB4 synthesis in rat whole blood.; type: functional; outline: as §1
Rattus norvegicus [9] = species on record: Rattus norvegicus; assay: In vitro inhibition of PGE-2 synthesis against rat whole blood.; type: functional; conditions: in the assay text read “TXB2” for “PGE-2”; outline: as §1
Rattus norvegicus [10] = assay: Compound was evaluated ex vivo for inhibition of LTB4 synthesis in rat on oral administration.; type: functional
Outline: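 Rats dosed orally at 1 mL/kg with a suspension made by mixing 300 µL of compound in DMSO into 15 mL of 0.5% hydroxypropyl methyl cellulose with 0.1% polysorbate 80. Controls got the same volume of vehicle. After 1 h the animals were killed and bled, and LTB4 and TXB2 synthesis was measured in the blood ex vivo, n = 5 per point.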

[11] = biological target: T3, Polyunsaturated fatty acid 5-lipoxygenase; assay: Compound was tested for the inhibition of 5-lipoxygenase (5-LPO) in rat basophilic leukemia (RBL) cells.; type: cell-based, RBL-1
Outline: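 Cell-free 5-LPO activity was measured spectrophotometrically. The enzyme source was the high-speed supernatant of rat basophilic leukemia (RBL) cells.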

Rattus norvegicus [12] = species on record: Rattus norvegicus; assay: In vitro inhibition of TXB2 synthesis against rat whole blood.

Row | IC50 [1] [nM] | IC50 [2] [nM] | Compound | further results
1 | 4800 |  | CCC(OC)(c1cccc(OCc2cccc3ccccc23)c1)c1nccs1 (configuration not stated) | 
2 | ~40000 | 820 | CCC(OC)(c1cccc(OCc2ccc3ccccc3c2)c1)c1nc(C)cs1 (configuration not stated) | 
3 | ~40000 |  | CCC(OC)(c1ccc(OCc2ccc3ccccc3c2)cc1)c1nccs1 (configuration not stated) | 
4 | 8800 | 80 | CCCC(O)(c1cccc(OCc2ccc3ccccc3c2)c1)c1nccs1 (configuration not stated) | 
5 |  |  | CCCCCCCCCCOc1cccc(C(O)c2nc(C)c[nH]2)c1 (configuration not stated) | IC50 [3]: > 30000 nM
6 | 1000 | 30 | CCC(O)(c1cccc(OCC#Cc2ccccc2)c1)c1nccs1 (configuration not stated) | 
7 |  |  | OC(c1cccc(OCc2ccc3ccccc3c2)c1)c1nccs1 (configuration not stated) | IC50 [3]: 30000 nM
8 | 500 | 5 | COC(C)(c1cccc(OCc2ccc3ccccc3c2)c1)c1nccs1 (configuration not stated) | IC50 [3]: 800 nM
9 | 40000 | 1000 | CC(C)C(O)(c1cccc(OCc2ccc3ccccc3c2)c1)c1nccs1 (configuration not stated) | 
10 |  |  | Cc1cnc(C(O)c2cccc(OCc3ccc4ccccc4c3)c2)[nH]1 (configuration not stated) | IC50 [3]: > 30000 nM
11 | 800 | 6 | CCC(O)(c1cccc(OC/C=C/c2ccccc2)c1)c1nccs1 (configuration not stated) | 
12 |  | 8 | CCC(OC)(c1cccc(OCc2ccc3ccccc3c2)c1)c1nccs1 (configuration not stated) [ZM-211965] | IC50 [3]: 500 nM; IC50 (Homo sapiens [4]): 400 nM; IC50 (Homo sapiens [5]): > 100000 nM; IC50 (Mus musculus [6]): 8 nM; IC50 (Mus musculus [7]): > 50000 nM; IC50 (Rattus norvegicus [8]): 500 nM; IC50 (Rattus norvegicus [9]): > 100000 nM; ED50 (Rattus norvegicus [10]): 10 mg/kg
13 | > 40000 |  | COC1(c2nccs2)CCc2c(OCc3ccc4ccccc4c3)cccc21 (configuration not stated) | 
14 | ~40000 | 2000 | COC(C)(c1cccc(OCc2ccc3ccccc3c2)c1)c1nccs1 (stereo in doubt; 2o) | 
15 | 500 | < 30 | COC1(c2nccs2)CCc2ccc(OCc3ccc4ccccc4c3)cc21 (single isomer, unassigned; (+)) | IC50 [11]: 130 nM
16 | > 40000 |  | COC1CCc2ccc(OCc3ccc4ccccc4c3)cc21 (configuration not stated) | 
17 | 11000 |  | CCC(O)(c1cccc(OCCCc2ccccc2)c1)c1nccs1 (configuration not stated) | 
18 | > 40000 | 1500 | COC1(c2nccs2)CCc2ccc(OCc3ccc4ccccc4c3)cc21 (single isomer, unassigned; (-)) | IC50 [11]: > 20000 nM
19 | > 40000 |  | c1ccc2cc(COc3ccc4c(c3)C(c3nccs3)CC4)ccc2c1 (configuration not stated) | 
20 |  |  | CC(c1cc2ccccc2s1)N(O)C(N)=O (configuration not stated) [ZILEUTON] | IC50 (Homo sapiens [4]): 2000 nM; IC50 (Homo sapiens [5]): 25000 nM; IC50 (Mus musculus [6]): 1200 nM; IC50 (Mus musculus [7]): 27000 nM; IC50 (Rattus norvegicus [8]): 2000 nM; ED50 (Rattus norvegicus [10]): 5 mg/kg; IC50 (Rattus norvegicus [12]): 25000 nM
21 | ~40000 |  | Cc1cnc(C(C)(O)c2cccc(OCc3ccc4ccccc4c3)c2)s1 (configuration not stated) | 
22 | 7000 | 300 | COC(c1cccc(OCc2ccc3ccccc3c2)c1)c1nccs1 (configuration not stated) | IC50 [3]: 6000 nM
23 | 6300 |  | CCC(OC)(c1cccc(OCc2ccc3ccccc3c2)c1)c1cncs1 (configuration not stated) | 
24 | 600 |  | CCC(OC)(c1cccc(OCc2ccc3ccccc3c2)c1)c1cscn1 (configuration not stated) | 
25 | 700 | 30 | COC(C)(c1cccc(OCc2ccc3ccccc3c2)c1)c1nccs1 (stereo in doubt; 2p) | 
26 | 700 | 14 | COC1(c2nccs2)CCc2ccc(OCc3ccc4ccccc4c3)cc21 (racemic) | IC50 [11]: 800 nM
27 | 2500 |  | CCC(O)(c1cccc(OCC#Cc2cccc(C)c2)c1)c1nccs1 (configuration not stated) | 
28 | 40000 | 800 | CCC(OC)(c1cccc(OCc2ccc(F)c(F)c2)c1)c1nccs1 (configuration not stated) | 
29 | > 40000 |  | CCC(OC)(c1nccs1)c1ccccc1OCc1ccc2ccccc2c1 (configuration not stated) | 
30 | 1100 |  | CCC(O)(c1cccc(OCc2ccc(Cl)c(Cl)c2)c1)c1nccs1 (configuration not stated) | 
